Source: ChEMBL document CHEMBL4813974 (Eur J Med Chem, 2021)
The source made the active and inactive calls. The rule behind the calls is not given here.

Tests used:
[1] = target: T1, Alkaline ceramidase 3 (Mus musculus) (UniProt Q9D099); assay: Inhibition of ACER3 in ASAH2-null mouse embryonic fibroblast lysate using RBM14C16 fluorogenic substrate measured at 1:1 substrate to compound molar ratio at pH 9 in presence of Ca2+ by fluorescence spectrophotometry; conditions: MEF
T1 sequence (whole entry): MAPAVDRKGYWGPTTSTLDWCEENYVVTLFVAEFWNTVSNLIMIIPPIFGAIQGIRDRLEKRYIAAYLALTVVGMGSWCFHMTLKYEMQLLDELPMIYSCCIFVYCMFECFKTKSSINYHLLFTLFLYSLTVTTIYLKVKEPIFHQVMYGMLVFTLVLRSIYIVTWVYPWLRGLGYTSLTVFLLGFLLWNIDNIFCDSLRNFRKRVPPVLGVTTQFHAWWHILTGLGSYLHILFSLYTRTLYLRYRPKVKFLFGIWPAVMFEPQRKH

[2] = target: T2, Acid ceramidase (Homo sapiens) (UniProt Q13510); assay: Inhibition of human ASAH1 stably over expressed in human A-375 cell lysate using RBM14C12 fluorogenic substrate measured at 2:1 compound to substrate molar ratio at pH 4.5 by fluorescence spectrophotometry; assay type: subcellular
T2 sequence (whole entry): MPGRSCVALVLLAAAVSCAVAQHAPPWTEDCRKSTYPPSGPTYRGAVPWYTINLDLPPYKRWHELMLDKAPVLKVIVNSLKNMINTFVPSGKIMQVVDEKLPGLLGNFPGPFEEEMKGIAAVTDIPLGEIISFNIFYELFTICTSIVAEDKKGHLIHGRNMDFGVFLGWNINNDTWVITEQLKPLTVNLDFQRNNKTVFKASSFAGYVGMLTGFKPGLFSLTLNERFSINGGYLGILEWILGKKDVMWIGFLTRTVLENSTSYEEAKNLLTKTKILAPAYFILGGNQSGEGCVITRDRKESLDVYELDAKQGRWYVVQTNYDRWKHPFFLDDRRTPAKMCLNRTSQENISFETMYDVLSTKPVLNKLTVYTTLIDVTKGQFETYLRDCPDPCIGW

Neutral ceramidase = Neutral ceramidase (Homo sapiens, UniProt Q9NR71); assay: Inhibition of human ASAH2 stably over expressed in human A-375 cell lysate using RBM14C24 fluorogenic substrate measured at 20 uM at pH 7.5 by fluorescence spectrophotometry; assay type: subcellular
[3] = target: T2, Acid ceramidase (Homo sapiens); assay: Inhibition of human ASAH1 stably over expressed in human A-375 cell lysate using RBM14C12 fluorogenic substrate measured at 1:1 compound to substrate molar ratio at pH 4.5 by fluorescence spectrophotometry; assay type: subcellular
[4] = target: Neutral ceramidase (Mus musculus) (UniProt Q9JHE3); assay: Inhibition of ASAH2 in wild type mouse intact embryonic fibroblast using RBM14C16 fluorogenic substrate measured at pH 7.5 incubated for 3 hrs by fluorescence spectrophotometry; conditions: MEF
Summary of the method: (§1)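 Intact MEF (ASAH2-null or wild type) seeded at 2x10^4 cells/well 24 h before the assay. Then given RBM14C16 (10 μM) plus a range of compound concentrations, added together, in DMEM 10% FBS for 3 h at 37 °C. Stopped with MeOH, oxidized with NaIO4 at pH 10.6, umbelliferone fluorescence read at 355/460 nm. Normalized to SRB protein; three experiments in triplicate.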

[5] = target: T1, Alkaline ceramidase 3 (Mus musculus); assay: Inhibition of ACER3 in ASAH2-null mouse intact embryonic fibroblast using RBM14C16 fluorogenic substrate measured at pH 9 for 3 hrs by fluorescence spectrophotometry; conditions: MEF
Summary of the method: as §1

Sequence of Neutral ceramidase (Q9NR71 whole entry): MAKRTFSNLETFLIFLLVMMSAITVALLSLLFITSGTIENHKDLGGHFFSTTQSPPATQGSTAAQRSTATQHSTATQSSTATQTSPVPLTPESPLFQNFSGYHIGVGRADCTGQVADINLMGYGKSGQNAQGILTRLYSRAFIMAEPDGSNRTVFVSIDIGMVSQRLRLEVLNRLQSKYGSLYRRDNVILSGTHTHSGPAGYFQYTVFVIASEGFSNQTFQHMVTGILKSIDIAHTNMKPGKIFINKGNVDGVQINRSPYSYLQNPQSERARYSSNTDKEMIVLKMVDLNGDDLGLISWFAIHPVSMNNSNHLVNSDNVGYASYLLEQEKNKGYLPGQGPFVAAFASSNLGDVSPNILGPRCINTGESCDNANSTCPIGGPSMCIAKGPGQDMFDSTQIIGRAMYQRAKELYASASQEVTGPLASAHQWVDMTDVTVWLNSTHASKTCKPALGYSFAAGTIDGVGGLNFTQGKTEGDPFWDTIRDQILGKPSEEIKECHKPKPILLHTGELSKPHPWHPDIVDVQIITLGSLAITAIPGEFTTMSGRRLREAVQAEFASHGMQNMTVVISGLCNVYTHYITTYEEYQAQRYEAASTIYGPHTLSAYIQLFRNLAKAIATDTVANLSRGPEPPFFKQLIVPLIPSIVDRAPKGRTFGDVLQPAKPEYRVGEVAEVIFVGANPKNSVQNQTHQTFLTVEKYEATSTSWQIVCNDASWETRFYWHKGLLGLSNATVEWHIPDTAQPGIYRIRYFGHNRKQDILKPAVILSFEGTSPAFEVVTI
Sequence of Neutral ceramidase (Mus musculus) (Q9JHE3 whole entry): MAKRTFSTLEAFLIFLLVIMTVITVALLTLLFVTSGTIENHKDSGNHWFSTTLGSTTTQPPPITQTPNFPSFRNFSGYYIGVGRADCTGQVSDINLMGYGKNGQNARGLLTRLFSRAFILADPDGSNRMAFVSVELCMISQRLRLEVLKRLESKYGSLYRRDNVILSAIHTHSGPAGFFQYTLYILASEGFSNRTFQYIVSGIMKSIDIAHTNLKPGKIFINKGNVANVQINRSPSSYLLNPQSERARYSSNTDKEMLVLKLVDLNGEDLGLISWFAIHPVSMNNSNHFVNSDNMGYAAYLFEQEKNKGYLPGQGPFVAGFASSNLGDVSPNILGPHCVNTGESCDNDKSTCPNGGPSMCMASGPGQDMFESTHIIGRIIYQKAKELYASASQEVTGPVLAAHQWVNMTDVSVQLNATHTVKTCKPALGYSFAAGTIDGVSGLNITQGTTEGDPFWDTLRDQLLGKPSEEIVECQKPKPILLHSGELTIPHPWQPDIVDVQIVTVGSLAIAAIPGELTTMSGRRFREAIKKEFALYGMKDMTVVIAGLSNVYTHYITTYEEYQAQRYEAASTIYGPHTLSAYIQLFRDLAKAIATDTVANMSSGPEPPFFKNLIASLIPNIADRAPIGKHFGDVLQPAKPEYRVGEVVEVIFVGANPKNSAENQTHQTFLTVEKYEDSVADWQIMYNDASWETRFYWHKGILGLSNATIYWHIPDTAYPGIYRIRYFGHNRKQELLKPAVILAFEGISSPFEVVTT

| inhibition [1] | inhibition [2] | Compound | also measured |
| --- | --- | --- | --- |
| inactive | inactive | CCCCCCCCCCCC/C=C/[C@@H](O)[C@@H](C)NC(=O)CBr | – |
| inactive | inactive | CCCCCCCCCCCC/C=C/[C@@H](O)[C@@H](C)NC(=O)C(C)(C)C | – |
| inactive | inactive | CCCCCCCCCCCC/C=C/[C@@H](O)[C@H](C)NC(=O)CBr | – |
| – | – | CCCCCCCCCCCC/C=C/[C@@H](O)[C@@H](C)NC(=O)c1ccc(CCCCCC)cc1 | inhibition (Neutral ceramidase): inactive; inhibition [3]: inactive |
| inactive | inactive | CCCCCCCCCCCC/C=C/[C@H](O)[C@@H](C)NC(=O)CBr | – |
| – | – | CCCCCCCCCCCC/C=C/[C@@H](O)[C@@H](C)NC(=O)c1ccc(CCCCC)cc1 | inhibition (Neutral ceramidase): inactive; inhibition [3]: inactive |
| inactive | inactive | CCCCCCCCCCCCCC[C@H](O)[C@@H](C)N | – |
| inactive | inactive | CCCCCCCCCCCCCC[C@@H](O)[C@@H](C)NC(=O)c1ccc(CCCCCCC)cc1 | – |
| – | – | CCCCCCCCCCCC/C=C/[C@@H](O)[C@@H](C)NC(=O)c1ccc(OCCOCOC)cc1 | inhibition (Neutral ceramidase): inactive; inhibition [3]: inactive |
| – | – | CCCCCCCCCCCC/C=C/[C@@H](O)[C@@H](C)NC(=O)c1ccc(OCCCCC)cc1 | inhibition (Neutral ceramidase): inactive; inhibition [3]: inactive |
| inactive | inactive | CCCCCCCCCCCCCC[C@@H](O)[C@H](C)NC(=O)C(C)(C)C | – |
| inactive | inactive | CCCCCCCCCCCCCC[C@@H](O)[C@H](C)NC(=O)CCCCCCC | – |
| – | – | CCCCCCCCCCCC/C=C/[C@@H](O)[C@@H](C)NC(=O)c1ccc(OCCOCCOC)cc1 | inhibition (Neutral ceramidase): inactive; inhibition [3]: inactive |
| – | – | CCCCCCCCCCCC/C=C/[C@@H](O)[C@@H](C)NC(=O)c1ccc(C(C)(C)C)cc1 | inhibition (Neutral ceramidase): inactive; inhibition [3]: inactive |
| – | – | CCCCCCCCCCCC/C=C/[C@@H](O)[C@@H](C)NC(=O)c1ccc(OCCCCCCC)cc1 | inhibition (Neutral ceramidase): inactive; inhibition [3]: inactive |
| inactive | inactive | CCCCCCCCCCCC/C=C/[C@@H](O)[C@H](C)NC(=O)CCCCCCC | – |
| inactive | inactive | CCCCCCCCCCCCCC[C@H](O)[C@@H](C)NC(=O)CCCCCCC | – |
| inactive | inactive | CCCCCCCCCCCCCC[C@H](O)[C@@H](C)NC(=O)CBr | – |
| inactive | inactive | CCCCCCCCCCCCCC[C@@H](O)[C@@H](C)N | – |
| inactive | inactive | CCCCCCCCCCCC/C=C/[C@@H](O)[C@H](C)NC(=O)c1ccc(CCCCCCC)cc1 | – |
| inactive | inactive | CCCCCCCCCCCCCC[C@H](O)[C@H](C)NC(=O)C(C)(C)C | – |
| inactive | inactive | CCCCCCCCCCCCCC[C@H](O)[C@@H](C)NC(=O)C(C)(C)C | – |
| inactive | inactive | CCCCCCCCCCCCCC[C@@H](O)[C@@H](C)NC(=O)CBr | – |
| inactive | inactive | CCCCCCCCCCCCCC[C@@H](O)[C@@H](C)NC(=O)CCCCCCC | – |
| inactive | inactive | CCCCCCCCCCCC/C=C/[C@H](O)[C@@H](C)NC(=O)c1ccc(CCCCCCC)cc1 | – |
| inactive | inactive | CCCCCCCCCCCC/C=C/[C@H](O)[C@@H](C)NC(=O)CCCCCCC | – |
| inactive | inactive | CCCCCCCCCCCCCC[C@H](O)[C@H](C)NC(=O)CBr | – |

| inhibition [1] | inhibition [2] | Compound | also measured |
| --- | --- | --- | --- |
| inactive | inactive | CCCCCCCCCCCCCC[C@@H](O)[C@H](C)NC(=O)c1ccc(CCCCCCC)cc1 | – |
| inactive | inactive | CCCCCCCCCCCC/C=C/[C@H](O)[C@H](C)N | – |
| – | – | CCCCCCCCCCCC/C=C/[C@@H](O)[C@@H](C)NC(=O)c1ccc(OCOC)cc1 | inhibition (Neutral ceramidase): inactive; inhibition [3]: inactive |
| inactive | inactive | CCCCCCCCCCCCCC[C@@H](O)[C@H](C)N | – |
| inactive | inactive | CCCCCCCCCCCC/C=C/[C@H](O)[C@H](C)NC(=O)c1ccc(CCCCCCC)cc1 | – |
| – | – | CCCCCCCCCCCC/C=C/[C@@H](O)[C@@H](C)NC(=O)c1ccc(OCCCCCCCOCOC)cc1 | inhibition (Neutral ceramidase): inactive; inhibition [3]: inactive |
| – | – | CCCCCCCCCCCC/C=C/[C@@H](O)[C@@H](C)NC(=O)c1ccc(OCCCCCC)cc1 | inhibition (Neutral ceramidase): inactive; inhibition [3]: inactive |
| – | – | CCCCCCCCCCCC/C=C/[C@@H](O)[C@@H](C)NC(=O)c1ccc(CC)cc1 | inhibition (Neutral ceramidase): inactive; inhibition [3]: inactive |
| – | – | CCCCCCCCCCCC/C=C/[C@@H](O)[C@@H](C)NC(=O)c1ccc(CCC)cc1 | inhibition (Neutral ceramidase): inactive; inhibition [3]: inactive |
| inactive | inactive | CCCCCCCCCCCC/C=C/[C@@H](O)[C@@H](C)N | – |
| inactive | inactive | CCCCCCCCCCCCCC[C@H](O)[C@@H](C)NC(=O)c1ccc(CCCCCCC)cc1 | – |
| inactive | inactive | CCCCCCCCCCCCCC[C@H](O)[C@H](C)NC(=O)CCCCCCC | – |
| inactive | inactive | CCCCCCCCCCCC/C=C/[C@H](O)[C@H](C)NC(=O)C(C)(C)C | – |
| inactive | inactive | CCCCCCCCCCCC/C=C/[C@@H](O)[C@H](C)NC(=O)C(C)(C)C | – |
| inactive | inactive | CCCCCCCCCCCC/C=C/[C@H](O)[C@H](C)NC(=O)CCCCCCC | – |
| – | – | CCCCCCCCCCCC/C=C/[C@@H](O)[C@@H](C)NC(=O)CCCCCCC | inhibition [4]: inactive; inhibition [5]: inactive |
| inactive | inactive | CCCCCCCCCCCCCC[C@H](O)[C@H](C)N | – |
| – | – | CCCCCCCCCCCC/C=C/[C@@H](O)[C@@H](C)NC(=O)c1ccc(OCCCCCOCOC)cc1 | inhibition (Neutral ceramidase): inactive; inhibition [3]: inactive |
| – | – | CCCCCCCCCCCC/C=C/[C@@H](O)[C@@H](C)NC(=O)c1ccccc1 | inhibition (Neutral ceramidase): inactive; inhibition [3]: inactive |
| inactive | inactive | CCCCCCCCCCCCCC[C@@H](O)[C@H](C)NC(=O)CBr | – |
| inactive | inactive | CCCCCCCCCCCC/C=C/[C@@H](O)[C@H](C)N | – |
| inactive | inactive | CCCCCCCCCCCC/C=C/[C@H](O)[C@@H](C)N | – |
| inactive | inactive | CCCCCCCCCCCC/C=C/[C@H](O)[C@@H](C)NC(=O)C(C)(C)C | – |
| inactive | inactive | CCCCCCCCCCCCCC[C@@H](O)[C@@H](C)NC(=O)C(C)(C)C | – |
| inactive | inactive | CCCCCCCCCCCCCC[C@H](O)[C@H](C)NC(=O)c1ccc(CCCCCCC)cc1 | – |
| inactive | inactive | CCCCCCCCCCCC/C=C/[C@H](O)[C@H](C)NC(=O)CBr | – |
